Experimental data taken from ChEMBL document CHEMBL1136004, “Ethyl (3S,4aR,6S,8aR)-6-(4-ethoxycar- bonylimidazol-1-ylmethyl)decahydroiso-quinoline-3-carboxylic ester: a prodrug of a GluR5 kainate receptor antagonist active in two animal models of acute migraine” (J Med Chem, 2002).

What was measured:
Glutamate receptor 1 = Glutamate receptor 1 (Homo sapiens, UniProt P42261); experiment: Ability to displace binding of [3H]AMPA to recombinant human Ionotropic glutamate receptor AMPA 1
In short: (§1)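 Radioligand displacement with [3H]AMPA on membranes from HEK 293 cells expressing the cloned human AMPA receptor subunit. Ki (μM) reported as the mean ± SEM of at least three determinations.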

[1] = Compound was administered orally 1 h prior to trigeminal stimulation and was evaluated for the decrease extravasation
[2] = target: T1, Glutamate receptor ionotropic, kainate 2 (Homo sapiens, UniProt Q13002); experiment: Ability to displace binding of [3H]KA to recombinant human KA receptor Ionotropic glutamate receptor ionotropic kainate 2 expressed in EK 293 cell membranes
In short: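 Displacement of [3H]KA binding on membranes from HEK 293 cells expressing the recombinant human kainate receptor subunit. Ki (μM) given as the mean ± SEM from at least three determinations.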

[3] = target: Glutamate receptor ionotropic, kainate 1 (Homo sapiens) (UniProt P39086); experiment: Ability to displace binding of [3H]KA to recombinant human Ionotropic glutamate receptor ionotropic kainate 1
[4] = target: T1, Glutamate receptor ionotropic, kainate 2; experiment: Ability to displace binding of [3H]KA to recombinant human KA receptor Ionotropic glutamate receptor ionotropic kainate 2
[5] = target: Glutamate receptor ionotropic, kainate 3 (Homo sapiens) (UniProt Q13003); experiment: Ability to displace binding of [3H]KA to recombinant human KA receptor Ionotropic glutamate receptor ionotropic kainate 3
Glutamate receptor 3 = Glutamate receptor 3 (Homo sapiens, UniProt P42263); experiment: Ability to displace binding of [3H]AMPA to recombinant human Ionotropic glutamate receptor AMPA 3; in short: as §1
Glutamate receptor 4 = Glutamate receptor 4 (Homo sapiens, UniProt P48058); experiment: Ability to displace binding of [3H]AMPA to recombinant human Ionotropic glutamate receptor AMPA 4; in short: as §1
Glutamate receptor 2 = Glutamate receptor 2 (Homo sapiens, UniProt P42262); experiment: Ability to displace binding of [3H]AMPA to recombinant human Ionotropic glutamate receptor AMPA 2
Chain of Glutamate receptor 2 (P42262 whole entry): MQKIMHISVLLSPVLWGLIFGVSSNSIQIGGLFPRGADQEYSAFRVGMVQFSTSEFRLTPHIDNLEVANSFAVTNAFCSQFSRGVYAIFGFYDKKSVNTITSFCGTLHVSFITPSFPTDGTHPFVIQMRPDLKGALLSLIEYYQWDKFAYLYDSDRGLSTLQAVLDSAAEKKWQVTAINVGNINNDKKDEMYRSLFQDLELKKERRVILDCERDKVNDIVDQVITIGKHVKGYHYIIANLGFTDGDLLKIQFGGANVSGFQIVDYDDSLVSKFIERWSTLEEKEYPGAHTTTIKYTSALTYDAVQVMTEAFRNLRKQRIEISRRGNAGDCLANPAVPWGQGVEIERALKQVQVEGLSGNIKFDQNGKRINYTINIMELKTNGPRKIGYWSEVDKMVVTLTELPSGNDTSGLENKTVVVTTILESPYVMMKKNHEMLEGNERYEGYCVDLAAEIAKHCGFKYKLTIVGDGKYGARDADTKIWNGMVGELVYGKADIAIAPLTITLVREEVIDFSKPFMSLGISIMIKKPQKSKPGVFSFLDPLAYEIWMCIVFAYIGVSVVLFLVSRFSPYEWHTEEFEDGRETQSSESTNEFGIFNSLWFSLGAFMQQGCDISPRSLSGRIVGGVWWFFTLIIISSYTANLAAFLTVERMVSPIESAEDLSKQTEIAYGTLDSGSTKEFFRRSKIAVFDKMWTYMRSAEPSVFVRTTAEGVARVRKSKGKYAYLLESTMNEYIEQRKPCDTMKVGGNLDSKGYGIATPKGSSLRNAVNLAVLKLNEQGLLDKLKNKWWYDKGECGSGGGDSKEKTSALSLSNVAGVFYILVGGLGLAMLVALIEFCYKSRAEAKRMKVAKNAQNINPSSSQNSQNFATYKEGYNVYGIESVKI

T1 sequence (Q13002 whole entry): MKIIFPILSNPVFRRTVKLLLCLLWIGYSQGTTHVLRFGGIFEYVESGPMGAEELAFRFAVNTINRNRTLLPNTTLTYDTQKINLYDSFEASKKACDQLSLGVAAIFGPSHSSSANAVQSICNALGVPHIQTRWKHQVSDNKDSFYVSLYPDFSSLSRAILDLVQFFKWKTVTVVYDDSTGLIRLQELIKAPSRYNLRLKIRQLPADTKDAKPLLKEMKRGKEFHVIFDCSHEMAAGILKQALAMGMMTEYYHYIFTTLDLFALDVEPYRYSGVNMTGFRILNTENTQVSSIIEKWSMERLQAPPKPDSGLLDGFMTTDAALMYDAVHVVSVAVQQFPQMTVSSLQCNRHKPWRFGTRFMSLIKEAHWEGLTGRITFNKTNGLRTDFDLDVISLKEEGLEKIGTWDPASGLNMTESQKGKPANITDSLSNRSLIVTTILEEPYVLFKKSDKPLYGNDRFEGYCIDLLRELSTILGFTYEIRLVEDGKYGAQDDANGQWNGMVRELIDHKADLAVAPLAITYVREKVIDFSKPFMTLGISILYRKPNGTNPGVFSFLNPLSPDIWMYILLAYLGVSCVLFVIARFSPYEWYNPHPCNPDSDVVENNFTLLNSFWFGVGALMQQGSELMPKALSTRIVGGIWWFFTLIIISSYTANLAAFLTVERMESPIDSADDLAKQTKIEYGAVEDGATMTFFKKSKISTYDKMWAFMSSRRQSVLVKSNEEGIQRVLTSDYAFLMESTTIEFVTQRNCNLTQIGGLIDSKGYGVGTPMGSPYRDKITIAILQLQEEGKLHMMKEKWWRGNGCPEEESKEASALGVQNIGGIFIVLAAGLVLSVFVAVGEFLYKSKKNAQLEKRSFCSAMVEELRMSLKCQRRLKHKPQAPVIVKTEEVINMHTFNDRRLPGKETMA
Chain of Glutamate receptor 1 (P42261 whole entry): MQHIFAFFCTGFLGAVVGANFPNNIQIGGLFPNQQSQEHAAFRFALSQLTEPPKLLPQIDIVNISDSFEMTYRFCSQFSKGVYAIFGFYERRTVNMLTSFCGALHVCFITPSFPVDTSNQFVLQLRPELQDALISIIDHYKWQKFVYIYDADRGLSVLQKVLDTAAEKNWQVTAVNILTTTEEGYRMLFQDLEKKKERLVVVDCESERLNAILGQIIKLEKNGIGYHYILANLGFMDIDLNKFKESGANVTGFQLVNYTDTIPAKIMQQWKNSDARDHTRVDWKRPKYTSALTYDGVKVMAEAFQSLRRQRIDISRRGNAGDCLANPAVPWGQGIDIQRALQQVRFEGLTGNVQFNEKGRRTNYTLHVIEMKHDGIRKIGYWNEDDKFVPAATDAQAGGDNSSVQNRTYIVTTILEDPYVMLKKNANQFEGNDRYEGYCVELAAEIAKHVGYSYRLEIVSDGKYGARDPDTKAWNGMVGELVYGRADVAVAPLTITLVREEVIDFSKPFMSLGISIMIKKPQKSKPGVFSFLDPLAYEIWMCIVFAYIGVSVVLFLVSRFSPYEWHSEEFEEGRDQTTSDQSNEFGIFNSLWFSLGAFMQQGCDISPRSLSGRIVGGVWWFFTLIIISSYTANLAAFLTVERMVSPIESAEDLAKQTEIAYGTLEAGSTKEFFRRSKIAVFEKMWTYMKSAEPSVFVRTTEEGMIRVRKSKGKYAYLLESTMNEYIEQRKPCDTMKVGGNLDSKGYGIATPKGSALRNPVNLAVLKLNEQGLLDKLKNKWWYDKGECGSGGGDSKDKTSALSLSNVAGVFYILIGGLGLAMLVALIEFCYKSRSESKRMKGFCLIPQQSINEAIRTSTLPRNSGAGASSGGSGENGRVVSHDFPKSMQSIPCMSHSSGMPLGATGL
Chain of Glutamate receptor 3 (P42263 whole entry): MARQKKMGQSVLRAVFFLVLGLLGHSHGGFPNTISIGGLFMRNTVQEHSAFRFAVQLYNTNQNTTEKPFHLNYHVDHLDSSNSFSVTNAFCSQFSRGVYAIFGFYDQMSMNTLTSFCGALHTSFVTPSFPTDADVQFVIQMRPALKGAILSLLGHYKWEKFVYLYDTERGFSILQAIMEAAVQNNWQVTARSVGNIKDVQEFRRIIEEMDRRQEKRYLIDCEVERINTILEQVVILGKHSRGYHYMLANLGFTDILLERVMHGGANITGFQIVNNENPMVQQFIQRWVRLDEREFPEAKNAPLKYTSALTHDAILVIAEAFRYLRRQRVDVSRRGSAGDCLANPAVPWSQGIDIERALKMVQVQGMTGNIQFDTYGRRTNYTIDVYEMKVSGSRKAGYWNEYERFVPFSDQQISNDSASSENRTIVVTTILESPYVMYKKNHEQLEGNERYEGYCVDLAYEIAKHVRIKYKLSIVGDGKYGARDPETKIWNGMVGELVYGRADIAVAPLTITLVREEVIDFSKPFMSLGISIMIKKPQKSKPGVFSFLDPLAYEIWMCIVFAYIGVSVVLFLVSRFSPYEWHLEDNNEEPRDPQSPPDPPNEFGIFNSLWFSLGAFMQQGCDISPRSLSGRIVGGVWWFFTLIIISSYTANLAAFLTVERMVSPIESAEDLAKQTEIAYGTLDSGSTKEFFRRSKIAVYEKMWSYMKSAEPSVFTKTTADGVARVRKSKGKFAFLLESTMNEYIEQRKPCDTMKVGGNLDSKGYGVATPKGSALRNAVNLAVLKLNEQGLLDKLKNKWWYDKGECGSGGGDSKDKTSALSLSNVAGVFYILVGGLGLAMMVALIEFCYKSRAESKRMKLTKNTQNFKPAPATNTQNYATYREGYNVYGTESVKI
Chain of Glutamate receptor 4 (P48058 whole entry): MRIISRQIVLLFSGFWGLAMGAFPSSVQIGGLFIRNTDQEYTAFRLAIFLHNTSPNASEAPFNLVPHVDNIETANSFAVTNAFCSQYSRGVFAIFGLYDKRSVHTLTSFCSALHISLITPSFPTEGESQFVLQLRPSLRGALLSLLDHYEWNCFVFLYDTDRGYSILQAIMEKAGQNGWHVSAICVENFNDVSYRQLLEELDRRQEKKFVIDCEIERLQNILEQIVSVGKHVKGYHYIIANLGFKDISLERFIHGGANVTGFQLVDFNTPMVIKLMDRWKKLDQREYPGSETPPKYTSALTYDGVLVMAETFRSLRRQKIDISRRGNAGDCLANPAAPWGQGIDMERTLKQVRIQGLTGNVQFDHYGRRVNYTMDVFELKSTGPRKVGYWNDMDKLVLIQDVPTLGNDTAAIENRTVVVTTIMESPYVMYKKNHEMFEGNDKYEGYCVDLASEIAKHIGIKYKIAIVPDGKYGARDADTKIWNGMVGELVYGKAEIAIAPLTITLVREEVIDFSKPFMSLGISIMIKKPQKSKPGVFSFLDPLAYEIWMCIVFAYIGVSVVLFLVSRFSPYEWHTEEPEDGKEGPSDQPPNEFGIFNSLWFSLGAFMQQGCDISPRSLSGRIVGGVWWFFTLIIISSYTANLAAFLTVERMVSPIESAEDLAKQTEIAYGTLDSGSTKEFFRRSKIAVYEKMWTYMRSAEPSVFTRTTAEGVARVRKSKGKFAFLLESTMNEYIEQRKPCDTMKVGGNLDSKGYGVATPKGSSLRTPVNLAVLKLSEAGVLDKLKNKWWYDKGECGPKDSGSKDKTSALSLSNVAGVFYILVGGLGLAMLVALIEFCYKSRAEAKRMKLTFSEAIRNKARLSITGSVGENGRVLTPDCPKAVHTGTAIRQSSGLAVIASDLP

| Ki (Glutamate receptor 1) | Ki (Glutamate receptor 2) | Structure (SMILES) | ID50 [1] | Ki [2] | Ki [3] | Ki [4] | Ki [5] | Ki (Glutamate receptor 3) | Ki (Glutamate receptor 4) |
| --- | --- | --- | --- | --- | --- | --- | --- | --- | --- |
| 1.6 µM |  | NS(=O)(=O)c1cccc2c1c([N+](=O)[O-])cc1nc(O)c(O)nc12 [NBQX] |  |  |  |  |  |  |  |
|  |  | CN(C)CCc1c[nH]c2ccc(Cn3cncn3)cc12 [RIZATRIPTAN] | 8 µg/kg |  |  |  |  |  |  |
| 134 µM | 117 µM | O=C(O)c1cn(C[C@H]2CC[C@H]3CN[C@H](C(=O)O)C[C@H]3C2)cn1 |  | 236 µM | 0.156 µM | > 1000 µM | 48.5 µM | 247 µM | 262 µM |

| Structure (SMILES) | Ki (Glutamate receptor 1) | Ki (Glutamate receptor 2) | ID50 [1] | Ki [2] | Ki [3] | Ki [4] | Ki [5] | Ki (Glutamate receptor 3) | Ki (Glutamate receptor 4) |
| --- | --- | --- | --- | --- | --- | --- | --- | --- | --- |
| O=C(O)[C@@H]1C[C@H]2C[C@@H](CCc3nn[nH]n3)CC[C@H]2CN1 [TEZAMPANEL ANHYDROUS] | 9.2 µM |  |  | > 100 µM | 4.2 µM | > 100 µM | > 100 µM | 32 µM | 50 µM |
